Compounds with a hit are over-represented: about 3.4% of the library has one in this group of screens.
Efa HMGR inh = inhibitors of class II HMG-CoA reductase from Enterococcus faecalis; purified E. faecalis HMGR, NADPH absorbance 340 nm kinetic; inhibition, % at 10 µM; actives 0.41% (n = 190,000); AID 1066;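 active = inhibition above a set limit, the median over all tested compounds plus 3 SD, cut at about 9.5% in these data; inconclusive = no clear call, values can overlap the other calls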;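 also: enzyme runs in reverse so mevalonate oxidation gives rising NADPH absorbance; 0% = complete reaction with DMSO and 100% = background rate lacking mevalonate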
PHOSPHO1 block = blocks human PHOSPHO1 phosphatase activity | recombinant PHOSPHO1, absorbance phosphatase assay | inhibition, % at 13.3 µM | actives 1.1% (n = 290,000); in the data active = inhibition above about 60%
Runt-SMMHC FRET = blocks binding of human RUNX1 Runt domain to CBFb-SMMHC; AID 1434; actives 0.74% (n = 220,000); inhibition, % at 20 µM; Q01196+Q13951; Cerulean-Runt/Venus-CBFb-SMMHC FRET ratio 530/480, 1 h;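 active = mean inhibition across duplicate retests at 20 µM reaching about 50%, limit read from the data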;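 also: 0% = DMSO wells and 100% = wells with excess untagged CBFb-SMMHC; inhibitors lower the FRET ratio by blocking Runt binding to CBFb-SMMHC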
Target sequence (Q01196 whole entry, looked up, the tested form may be a part): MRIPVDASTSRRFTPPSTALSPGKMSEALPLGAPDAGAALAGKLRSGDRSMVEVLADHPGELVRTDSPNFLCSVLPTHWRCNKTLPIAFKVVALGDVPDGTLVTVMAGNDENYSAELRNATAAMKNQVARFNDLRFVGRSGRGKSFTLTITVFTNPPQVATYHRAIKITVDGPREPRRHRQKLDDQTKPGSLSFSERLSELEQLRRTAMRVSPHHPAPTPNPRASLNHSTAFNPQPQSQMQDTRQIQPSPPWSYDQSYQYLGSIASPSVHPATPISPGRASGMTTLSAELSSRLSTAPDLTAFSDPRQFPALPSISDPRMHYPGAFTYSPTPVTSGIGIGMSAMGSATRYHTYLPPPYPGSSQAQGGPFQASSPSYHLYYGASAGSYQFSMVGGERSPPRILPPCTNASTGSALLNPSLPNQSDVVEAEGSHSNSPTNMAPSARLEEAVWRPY
Target sequence (Q13951 whole entry, looked up, the tested form may be a part): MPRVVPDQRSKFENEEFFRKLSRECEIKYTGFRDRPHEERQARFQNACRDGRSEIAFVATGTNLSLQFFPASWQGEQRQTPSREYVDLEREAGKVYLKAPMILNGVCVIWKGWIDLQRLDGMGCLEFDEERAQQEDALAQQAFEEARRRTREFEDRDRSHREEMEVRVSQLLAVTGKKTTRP
Wee1 stabilizer = human Wee1 degradation inhibition, primary screen; HeLa Luc-Wee1K328M stability, luciferase luminescence; 100% = proteasome inhibitor MG132 effect; reporter increase, % at 5 µM; actives 1.2% (n = 220,000); AID 1321;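 active = activation above the mean of all tested compounds plus 3 SD, set per screening run, cut at about 8.8% in these data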;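 also: cells exposed to compound for 20 h before luminescence read; 0% = DMSO alone and 100% = MG132 at 30 µM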
RanGTP-Impb inh = disruptors of Ran-importin-beta complex formation – biochemical, FRET, CFP-Ran, YFP-importin-beta, homogeneous, primary screen; cell-free CFP-Ran/YFP-importin-beta FRET ratio; AID 2216; actives 1.1% (n = 300,000); inhibition, % (test concentration not listed);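 active = more than half of the replicate wells show a fall in the fluorescence ratio signal beyond about 16%, limit read from the data, passing the limit was not always enough; inconclusive = exactly half of the replicate wells pass the set limit; inactive = fewer than half of replicates pass the limit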;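 also: 0% = DMSO wells and 100% = Ran loaded with GDP instead of GTP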
Runt-CBFb FRET = blocks binding of human RUNX1 Runt domain to CBFb | inhibition, % at 20 µM | Cerulean-Runt/Venus-CBFb FRET ratio 530/480, 1 h | actives 0.46% (n = 220,000) | Q01196+Q13951;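 active = inhibition over about 50% at 20 µM in the single-dose screen, limit read from the data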;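 also: 0% = DMSO wells and 100% = excess unlabeled CBFb competitor control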
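Reagent – Venus-CBFb binding partner, 100 nM · Assay system – Cerulean-tagged RUNX1 Runt domain (FRET donor) fusion protein · Input – 100 nM per protein · Incubation – two 1 h room-temperature incubations shielded from light · Measured by – FRET fluorescence · Medium – Tris buffer pH 7.5 with salts and BSA · Benchmarks – unlabeled CBFb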
Wee1 stab conf = confirmation of human Wee1 degradation inhibitors; shares compounds with Wee1 stabilizer; HeLa Luc-Wee1K328M degradation, luminescence; vehicle 0%, proteasome-blocked wells 100%; activation, % at 5 µM; actives 4% (n = 1,100); in the data active = activation above about 8.9%
RUNX1 CBFb TR = Runt-CBFb binding inhibition; actives 20% (n = 480); AID 1502; inhibition, % at 20 µM; shares compounds with Runt-CBFb FRET; TR-FRET RUNX1 Runt domain-CBFb binding; in the data active = inhibition above about 40%
YIC counter = counter-screen for RanGTP-importin-beta inhibitors: YIC FRET probe | Purified YIC probe, intramolecular FRET ratio YFP/CFP | AID 435026 | IC50, µM | actives 40% (n = 1,000) | shares compounds with RanGTP-Impb inh;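 active = fitted half-maximal inhibitory concentration no more than tenfold above the top dose tested; inconclusive = flat fit with 30 to 70% activity, or poor fit; inactive = half-maximal concentration beyond tenfold above the top dose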
The depositor's hits bear a star; u = inconclusive; x = not tested or not shown.

SMILES | Efa HMGR inh | PHOSPHO1 block | Runt-SMMHC FRET | Wee1 stabilizer | RanGTP-Impb inh | Runt-CBFb FRET | others
COc1ccc(OCC(=O)N2CCN(Cc3ccc4c(c3)OCO4)CC2)cc1 | 0.1 | 44.9 | 1.4 | -2.1 | 2.0 | 0.9
CC(C)OC(=O)c1c(N)n(CC2CCCO2)c2nc3ccccc3nc12 (centres undefined) | -6.2 | 9.7 | 92.0* | -1.1 | 23.6* | 71.8* | YIC counter=19.9*
O=C(Nc1cccc(OC(=O)N2CCCCC2)c1)N1CCCCC1 | -1.0 | -31.3 | -0.8 | 2.1 | 21.1* | 0.5 | YIC counter=>50
CN(C)CCN(C(=O)COc1ccc(Cl)cc1)c1nc2cc3c(cc2s1)OCO3 | x | 62.9* | x | x | 5.3 | x
CCN1CCN(c2cc(=O)n3ccccc3n2)CC1 | x | 28.0 | x | x | 0.3 | x
CC(Cc1ccccc1)NC(=O)Cc1ccc(N(C)C)cc1 (centres undefined) | 10.7* | -24.5 | 1.1 | 5.5 | 2.3 | 1.0
CC(C)CCn1c(=O)c(C(=O)NCc2ccc3c(c2)OCO3)c(O)c2ccccc21 | x | 23.3 | x | x | 2.1 | x
O=C(C(=O)N1CCOCC1)c1cn(Cc2ccccc2Cl)c2ccccc12 | 0.6 | 43.1 | -1.8 | 1.3 | -1.3 | -3.9
COc1cccc(CCNCc2c(F)cccc2F)c1 | -7.1 | 17.2 | 0.6 | 4.2 | -0.8 | -1.3
Nc1c(C(=O)OC2CCCCC2)c2nc3ccccc3nc2n1CC1CCCO1 (centres undefined) | -1.6 | 8.5 | 106.5* | -0.9 | 23.1* | 54.3* | RUNX1 CBFb TR=37.7;YIC counter=27.4*
CCCCCCOC(=O)c1ccccc1N | 3.7 | 1.8 | 3.8 | 0.8 | 4.3 | -1.4
Cc1ccc(-n2c(/C=C/c3ccc4c(c3)OCO4)nc3ccccc3c2=O)cc1 | -10.6 | 5.9 | 1.7 | 11.1* | 1.6 | -0.6 | Wee1 stab conf=1.4
CCCCN1C(=O)C(C2c3ccccc3C(=O)N2Cc2ccccc2)C(=O)NC1=S (centres undefined) | -5.4 | 40.8 | -1.9 | 9.9* | -1.5 | -1.4
CCC[N+]12CCC(CC1)C(=C(c1ccccc1)c1ccccc1)C2 | -1.5 | 3.1 | -0.8 | -0.8 | -0.7 | 52.4* | RUNX1 CBFb TR=-282.7
CC[n+]1c(/C=C/N(C)c2ccccc2)sc2ccc(Cl)cc21 | -0.9 | 11.5 | 42.7 | -4.3 | u | 55.3* | RUNX1 CBFb TR=8.7
O=C(Nc1ccc(Cl)cc1)Nc1nccs1 | -0.9 | 36.6 | -3.9 | 6.8 | 1.5 | x
O=c1c2ccccc2nc(/C=C/c2ccc(O)cc2)n1-c1cccc(O)c1 | -8.7 | 19.9 | -188.3 | 12.4* | -6.6 | -121.8 | Wee1 stab conf=-0.4
COc1ccccc1N1C(=O)NC(=O)C(CCc2ccncc2)(CCc2ccncc2)C1=O | -6.4 | 25.2 | 2.9 | -1.8 | 4.7 | -0.8
C[N+]12CCC(CC1)C(C#N)(N1CCOCC1)C2 (centres undefined) | 1.9 | 100.9* | 2.0 | -0.3 | -1.0 | -11.3
CCCCNC(=O)c1c(N)n(Cc2ccc3c(c2)OCO3)c2nc3ccccc3nc12 | -1.4 | 15.4 | 36.8 | 0.5 | 32.3* | 10.1 | YIC counter=3.12*
CCN1CCN(c2nc3ccccc3s2)CC1 | -9.7 | 34.3 | 3.0 | 15.2* | u | -2.1 | Wee1 stab conf=6.1
O=C1NC(=S)NC(=O)C1=Cc1cccn1-c1ccc(O)cc1 | -2.1 | 0.6 | 41.9 | 0.0 | 3.8 | 57.3* | RUNX1 CBFb TR=90.3*
COCCOC(=O)c1c(N)n(Cc2ccccc2)c2nc3ccccc3nc12 | -4.0 | -16.2 | 107.8* | -1.9 | 18.6* | 50.7* | RUNX1 CBFb TR=1.3;YIC counter=46.5*
CC(C)n1c(O)c(C2c3cc(Cl)ccc3Oc3[nH]c(=O)n(C(C)C)c(=O)c32)c(=O)[nH]c1=O (centres undefined) | x | 5.5 | 74.8* | 0.9 | 21.7* | 59.7* | RUNX1 CBFb TR=31.6;YIC counter=>50
O=[N+]([O-])/C(Cl)=C1\NCCN1Cc1ccc(Cl)nc1 | 13.8* | 7.5 | 1.2 | 4.1 | -4.5 | -0.5
SMILES | Efa HMGR inh | PHOSPHO1 block | Runt-SMMHC FRET | Wee1 stabilizer | RanGTP-Impb inh | Runt-CBFb FRET | others
CC(=O)N1CCC2(CC1)CC(=O)c1cc(OCC(=O)N3CCN(C)CC3)ccc1O2 | -4.3 | 8.3 | -0.3 | -0.8 | -1.5 | 0.1
CC1CC(OC(=O)c2ccccc2)CC(C)N1C (centres undefined) | -4.2 | 0.8 | -5.1 | 2.7 | 7.3 | 1.3
CC[n+]1c(/C=C/C=C/c2ccc(N(C)C)cc2)sc2ccccc21 | x | 14.7 | 4.8 | -1.7 | -1.3 | 1.7
c1ccc(C2NCCc3[nH]cnc32)cc1 (centres undefined) | x | 39.0 | 4.1 | 4.4 | 1.0 | 2.4
Cc1ccc(-c2nc3ccc(Cl)cc3n2OC(=O)N(C)C)cc1 | -4.8 | 5.5 | 4.8 | 1.5 | 4.4 | 0.9
Oc1c(Br)cc(Br)cc1Oc1ccc(Br)cc1Br | -2.5 | 13.3 | 10.8 | -2.5 | -5.8 | -0.9
CC(=O)c1c(O)n(-c2cccc(Cl)c2)c(=O)[nH]c1=O (tested in a mixture with another compound) | x | 15.7 | -0.9 | 1.4 | 3.4 | 1.7
C=CCn1c(O)c(C=NCCCOc2ccc(CC)cc2)c(=O)[nH]c1=S | 1.9 | -6.8 | 4.3 | -2.0 | 6.2 | -1.4
CSc1nc(N2CCN(C)CC2)c2ccccc2n1 | -0.9 | 41.2 | -0.1 | 14.5* | 2.0 | 2.1 | Wee1 stab conf=3.3
CN1C2CCC1CC(OC(=O)c1ccc([N+](=O)[O-])cc1)C2 (centres undefined) | -2.8 | 13.5 | -0.4 | 12.6* | 0.7 | -0.4 | Wee1 stab conf=-0.5
Cc1nc2c(c(=O)[nH]1)C(c1ccccc1Cl)c1c(c3ccccc3oc1=O)O2 (centres undefined) | x | 12.3 | -0.2 | -0.4 | 0.4 | 1.1
Cc1cccn2c(=O)c3cc(C(=O)N4CCC5(CC4)OCCO5)n(C)c3nc12 | -4.0 | 29.8 | 83.3* | 7.0 | 3.0 | 28.8
O=C(Nc1cccc(OC(=O)N2CCOCC2)c1)N1CCOCC1 | -3.0 | -6.6 | 0.2 | 3.6 | -1.7 | 1.1
O=C(c1ccc(F)c([N+](=O)[O-])c1)N1CC2CC(C1)c1cccc(=O)n1C2 (centres undefined) | x | 29.2 | x | x | 1.9 | x
O=C(C(=O)N1CCOCC1)c1cn(Cc2ccc(F)cc2)c2ccccc12 | x | 17.7 | 0.6 | 11.5* | 1.0 | 1.3 | Wee1 stab conf=-1.8
CCCCn1c(N)c(C(=O)OCCOC)c2nc3ccccc3nc21 | x | 17.7 | 106.8* | -0.1 | u | 61.8* | RUNX1 CBFb TR=27.1
